Experimental data taken from ChEMBL document CHEMBL1134340, “GnRH antagonists: a new generation of long acting analogues incorporating p-ureido-phenylalanines at positions 5 and 6” (J Med Chem, 2001).
In brackets after ≈: the same amount, converted by molar mass. *1 amine or outer side, *2 acyl side, *3 side chain or, on linkers, in order; H or OH if unused. Where a SMILES comes first, the peptide text is derived from it. [ ]: non-standard residue; d: D form. Phe(4-NH(5-NH2triazol-3-yl)) = Nc1nc(Nc2ccc(C[C@H](N)C(=O)O)cc2)n[nH]1; X1 = Nc1nc(Nc2ccc(C[C@@H](N[*:1])C(=O)[*:2])cc2)n[nH]1; d(hArg(Et2)) = CCN=C(NCC)NCCCC[C@@H](N)C(=O)O; hArg(Et2) = CCN=C(NCC)NCCCC[C@H](N)C(=O)O; dPhe(4-Cl) = N[C@H](Cc1ccc(Cl)cc1)C(=O)O; d2Nal = N[C@H](Cc1ccc2ccccc2c1)C(=O)O; Lys(iPr) = CC(C)NCCCC[C@H](N)C(=O)O; dCit = NC(=O)NCCC[C@@H](N)C(=O)O; d3Pal = N[C@H](Cc1cccnc1)C(=O)O

How the values were obtained:
[1] = organism: Rattus norvegicus; assay: Compound was tested for inhibition of Leutenizing hormone release at 48 hours (intermediate duration) in castrated male rat assay; type: functional
Method in brief: (§1)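 Male Sprague-Dawley rats (180-200 g), castrated under ether 10 days earlier, 5 per group. 50 µg/rat given sc in 100 µL 40 mM phosphate buffer with 0.1% BSA and 0.6% DMSO; acyline run as internal standard. Tail blood taken predose and at 24, 48, 72, 96 (sometimes 120) h; plasma LH by RIA. Duration classed by >80% LH inhibition at each time.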

[2] = organism: Rattus norvegicus; assay: Effective dose for histamine release was determined; type: functional
Method in brief: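 ED50 for histamine release calculated from % release values across concentrations in rat peritoneal mast cell assay (2 min, 37 °C, o-phthalaldehyde fluorometric read-out, corrected for vehicle release).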

[3] = organism: Rattus norvegicus; assay: Compound was tested for inhibition of Leutenizing hormone release at 72 hours (long duration) in castrated male rat assay; type: functional; parameters: concentration or dose not given beside the values; method in brief: as §1
[4] = biological target: T1, Gonadotropin-releasing hormone receptor (Homo sapiens, UniProt P30968); assay: Antagonism of human GnHR receptor, determined in a reporter gene assay in HEK293 cells; type: functional, cell-based
T1 sequence (P30968 whole entry): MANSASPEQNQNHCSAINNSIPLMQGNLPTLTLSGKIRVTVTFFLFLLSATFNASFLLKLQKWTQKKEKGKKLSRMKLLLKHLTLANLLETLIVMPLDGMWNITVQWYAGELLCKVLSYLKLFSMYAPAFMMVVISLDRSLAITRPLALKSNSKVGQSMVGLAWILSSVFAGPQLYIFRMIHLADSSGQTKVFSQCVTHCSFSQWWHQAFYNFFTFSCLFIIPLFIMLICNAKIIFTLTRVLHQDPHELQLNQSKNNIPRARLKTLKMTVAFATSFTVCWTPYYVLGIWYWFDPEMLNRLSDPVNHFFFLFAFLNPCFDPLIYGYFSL
Method in brief: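 HEK293 cells stably expressing cloned human GnRH receptor plus luciferase reporter under LH alpha subunit promoter, plated 24 h before assay. Compound in 1% DMSO added 10 min at 37 °C, then GnRH at 3 nM final; 5 h incubation, luciferase luminescence read. Six concentrations in duplicate; blank-subtracted cps as % of GnRH control; mean of two determinations.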

[5] = organism: Rattus norvegicus; assay: Compound was tested for histamine release at a concentration of 10 ug/mL; type: functional
Method in brief: (§2)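 Sprague-Dawley rat peritoneal mast cells, Percoll-purified, in heparinized balanced salt solution with albumin, pH 7.2. Cells exposed to compound or vehicle for 2 min at 37 °C. Supernatant histamine measured spectrofluorometrically after o-phthalaldehyde derivatization; pellets lysed for retained histamine. Reported as % of total histamine released, corrected for spontaneous release in vehicle.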

[6] = organism: Rattus norvegicus; assay: Compound was tested for histamine release at a concentration of 100 ug/mL; type: functional; method in brief: as §2
[7] = biological target: T1, Gonadotropin-releasing hormone receptor; assay: Competitive antagonism of GnRH-induced response in the reporter gene assay; type: functional; conditions: read-out: pA2 (converted)
Method in brief: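 Same HEK293 human GnRH receptor luciferase reporter cells. Seven-point GnRH curve (10 µM to 10 pM final) run in duplicate without or with four to five increasing compound concentrations (10 min preincubation, 37 °C), then 5 h and luminescence. GnRH EC50 at each level by four-parameter logistic fit, giving pA2; mean of two determinations in duplicate.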

[8] = organism: Rattus norvegicus; assay: Compound was tested for histamine release at a concentration of 30 ug/mL; type: functional; method in brief: as §2
[9] = organism: Rattus norvegicus; assay: Compound was tested for inhibition of Leutenizing hormone release at 24 hours (very short duration) in castrated male rat assay; NI means no inhibition at 24 hr; type: functional, organism-based; method in brief: as §1
[10] = organism: Rattus norvegicus; assay: Compound was tested for histamine release at a concentration of 1 ug/mL; type: functional; method in brief: as §2
[11] = organism: Rattus norvegicus; assay: Compound was tested for histamine release at a concentration of 3 ug/mL; type: functional; method in brief: as §2
[12] = organism: Rattus norvegicus; assay: Compound was tested for histamine release at a concentration of 150 ug/mL; type: functional; method in brief: as §2

CC(=O)N[C@H](Cc1ccc2ccccc2c1)C(=O)N[C@H](Cc1ccc(Cl)cc1)C(=O)N[C@H](Cc1cccnc1)C(=O)N[C@@H](CO)C(=O)N[C@@H](Cc1ccc(NC(=O)[C@H]2CC(=O)NC(=O)N2)cc1)C(=O)N[C@H](Cc1ccc(CNC(N)=O)cc1)C(=O)N[C@@H](CC(C)C)C(=O)N[C@@H](CCCCNC(C)C)C(=O)N1CCC[C@H]1C(=O)N[C@H](C)C(N)=O
Inhibition [1]: >80%

CC(=O)N[C@H](Cc1ccc2ccccc2c1)C(=O)N[C@H](Cc1ccc(Cl)cc1)C(=O)N[C@H](Cc1cccnc1)C(=O)N[C@@H](CO)C(=O)N[C@@H](Cc1ccc(Nc2n[nH]c(N)n2)cc1)C(=O)N[C@H](Cc1ccc(Nc2n[nH]c(N)n2)cc1)C(=O)N[C@@H](CC(C)C)C(=O)N[C@@H](CCCCNC(C)C)C(=O)N1CCC[C@H]1C(=O)N[C@H](C)C(N)=O.CC(=O)O [PRAZARELIX ACETATE] (Ac-[d2Nal][dPhe(4-Cl)][d3Pal]S[Phe(4-NH(5-NH2triazol-3-yl))][X1]L[Lys(iPr)]P[dA]-NH2)
ED50 [2]: 19 µg/mL | Inhibition [3]: >80% | IC50 [4]: 6.9 nM | HR [5]: 17% | HR [6]: 93% | Kb [7]: 1.58 nM | HR [8]: 70%

CC(=O)Nc1ccc(C[C@@H](NC(=O)[C@@H](NC(=O)[C@H](CO)NC(=O)[C@@H](Cc2cccnc2)NC(=O)[C@@H](Cc2ccc(Cl)cc2)NC(=O)[C@@H](Cc2ccc3ccccc3c2)NC(C)=O)N(C)C(N)=O)C(=O)N[C@@H](CC(C)C)C(=O)N[C@@H](CCCCNC(C)C)C(=O)N2CCC[C@H]2C(=O)N[C@H](C)C(N)=O)cc1
NI [9]: no inhibition at 24 hr

CC(=O)O.CC(=O)O.CC/N=C(\NCC)NCCCC[C@H](NC(=O)[C@H](CC(C)C)NC(=O)[C@@H](CCCCN/C(=N/CC)NCC)NC(=O)[C@H](Cc1ccc(O)cc1)NC(=O)[C@H](CO)NC(=O)[C@@H](Cc1cccnc1)NC(=O)[C@@H](Cc1ccc(Cl)cc1)NC(=O)[C@@H](Cc1ccc2ccccc2c1)NC(C)=O)C(=O)N1CCC[C@H]1C(=O)N[C@H](C)C(N)=O [GANIRELIX ACETATE] (Ac-[d2Nal][dPhe(4-Cl)][d3Pal]SY[d(hArg(Et2))]L[hArg(Et2)]P[dA]-NH2)
ED50 [2]: 11 µg/mL | HR [5]: 30% | HR [6]: 62% | Inhibition [1]: >80% | HR [8]: 57%

CC(=O)N[C@H](Cc1ccc2ccccc2c1)C(=O)N[C@H](Cc1ccc(Cl)cc1)C(=O)N[C@H](Cc1cccnc1)C(=O)N[C@@H](CO)C(=O)N[C@@H](CCCCNC(=O)[C@H]1CC(=O)NC(=O)N1)C(=O)N[C@H](CCCCNC(=O)[C@@H]1CC(=O)NC(=O)N1)C(=O)N[C@@H](CC(C)C)C(=O)N[C@@H](CCCCNC(C)C)C(=O)N1CCC[C@H]1C(=O)N[C@H](C)C(N)=O
NI [9]: no inhibition at 24 hr

CC(=O)N[C@H](Cc1ccc2ccccc2c1)C(=O)N[C@H](Cc1ccc(Cl)cc1)C(=O)N[C@H](Cc1cccnc1)C(=O)N[C@@H](CO)C(=O)N[C@@H](Cc1ccc(O)cc1)C(=O)N[C@H](CCCNC(N)=O)C(=O)N[C@@H](CC(C)C)C(=O)N[C@@H](CCCNC(=N)N)C(=O)N1CCC[C@H]1C(=O)N[C@H](C)C(N)=O [CETRORELIX] (Ac-[d2Nal][dPhe(4-Cl)][d3Pal]SY[dCit]LRP[dA]-NH2)
ED50 [2]: 1.3 µg/mL (≈ 0.908 µM) | Inhibition [3]: >80% | IC50 [4]: 4.2 nM | HR [5]: 64% | Kb [7]: 1.26 nM | HR [10]: 34% | HR [11]: 5%

CC(=O)Nc1ccc(C[C@@H](NC(=O)[C@H](CNC(=O)[C@@H]2CC(=O)NC(=O)N2)NC(=O)[C@H](CO)NC(=O)[C@@H](Cc2cccnc2)NC(=O)[C@@H](Cc2ccc(Cl)cc2)NC(=O)[C@@H](Cc2ccc3ccccc3c2)NC(C)=O)C(=O)N[C@@H](CC(C)C)C(=O)N[C@@H](CCCCNC(C)C)C(=O)N2CCC[C@H]2C(=O)N[C@H](C)C(N)=O)cc1
HR [12]: 96% | NI [9]: no inhibition at 24 hr
